Assays:
Klebsiella pneumoniae [1] = experiment: Potentiation of colistin-induced antimicrobial activity against colistin-resistant Klebsiella pneumoniae B9 assessed as fold reduction in colistin MIC at 60 uM after 18 hrs by broth microdilution assay; type: functional
Outline: (§1)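 Checkerboard-style resensitization following adapted CLSI broth microdilution. Bacteria were grown 4–6 h in CAMHB and subcultured to 5×10^5 CFU/mL. Adjuvant was added from DMSO stock and held constant while colistin was serially diluted in the dosed subculture. Plates were incubated stationary at 37°C for 18 h, then MICs were read. Fold reduction was taken relative to the colistin MIC without adjuvant.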

Acinetobacter baumannii [2] = experiment: Potentiation of colistin-induced antimicrobial activity against colistin-resistant Acinetobacter baumannii 4106 assessed as fold reduction in colistin MIC at 60 uM after 18 hrs by broth microdilution assay; type: functional; outline: as §1
Acinetobacter baumannii [3] = experiment: Potentiation of colistin-induced antimicrobial activity against colistin-resistant Acinetobacter baumannii ATCC 17978 expressing mcr1 gene assessed as fold reduction in colistin MIC at 60 uM after 18 hrs by broth microdilution assay; type: functional; outline: as §1
Escherichia coli [4] = experiment: Potentiation of colistin-induced antimicrobial activity against colistin-resistant Escherichia coli ATCC 25922 expressing mcr1 gene assessed as fold reduction in colistin MIC at 60 uM after 18 hrs by broth microdilution assay; type: functional; outline: as §1
Acinetobacter baumannii [5] = experiment: Toxicity in Acinetobacter baumannii 4106 after 18 hrs by broth microdilution assay; type: organism-based; conditions: in vitro
Outline: (§2)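 Single-agent MIC per CLSI broth microdilution. Cells from a 4–6 h culture in cation-adjusted Mueller-Hinton broth adjusted to 5 ×10^5 CFU/mL. Compound (DMSO stock) added to 200 μM top concentration and twofold serially diluted six times, with an untreated control row. Plates sealed and incubated stationary at 37°C for 18 h before MIC read.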

Acinetobacter baumannii [6] = experiment: Toxicity in Acinetobacter baumannii ATCC 17978 expressing mcr1 gene after 18 hrs by broth microdilution assay; type: organism-based; outline: as §2
Klebsiella pneumoniae [7] = experiment: Toxicity in Klebsiella pneumoniae B9 after 18 hrs by broth microdilution assay; type: organism-based; outline: as §2
Escherichia coli [8] = experiment: Toxicity in Escherichia coli ATCC 25922 after 18 hrs by broth microdilution assay; type: organism-based; conditions: in vitro; outline: as §2

Structure (SMILES) | fold change (FC) (Klebsiella pneumoniae [1]) | fold change (FC) (Acinetobacter baumannii [2]) | fold change (FC) (Acinetobacter baumannii [3]) | fold change (FC) (Escherichia coli [4]) | MIC (Acinetobacter baumannii [5]) [µM] | MIC (Acinetobacter baumannii [6]) [µM] | MIC (Klebsiella pneumoniae [7]) [µM] | MIC (Escherichia coli [8]) [µM]
CCCCn1c(C(=O)NCCc2c[nH]c3ccccc23)cc(Br)c1Br | 16 | 16 | 2 | 0 |  |  |  | 
O=C(NCCc1c[nH]c2ccccc12)c1ccc(Br)c(Br)n1 | 128 | 8 | 0 | 0 |  |  |  | 
O=C(NCCc1c[nH]c2ccccc12)c1cncc(Br)c1 | 8 | 4 | 0 | 0 |  |  |  | 
O=C(NCCc1c[nH]c2ccccc12)c1cccs1 | 0 | 8 | 0 | 0 |  |  |  | 
Cn1c(C(=O)NCCc2c[nH]c3ccccc23)cc(Br)c1Br | 256 | 32 | 16 | 2 |  |  |  | 
O=C(NCCc1c[nH]c2ccc(O)cc12)c1cc(Br)c(Br)[nH]1 | 8 | 4 | 4 | 4 | > 200 | > 200 | > 200 | > 200
O=C(NC1Cc2ccccc2C1)c1cc(Br)c(Br)[nH]1 | 0 | 8 | 0 | 0 | > 200 | > 200 | > 200 | > 200
O=C(NCc1c[nH]c2ccccc12)c1cc(I)c(I)[nH]1 | 0 | 0 | 0 | 0 |  |  |  | 
Cn1cc(CCNC(=O)c2cc(Br)c(Br)[nH]2)c2ccccc21 | 0 | 4 | 0 | 0 | > 200 | > 200 | > 200 | > 200
O=C(NCCc1c[nH]c2ccccc12)c1ccc(Br)o1 | 64 | 16 | 2 | 0 |  |  |  | 
O=C(NCCc1c[nH]c2ccccc12)c1ccc[nH]1 | 0 | 2 | 2 | 0 |  |  |  | 
O=C(NCCc1csc2ccccc12)c1cc(Br)c(Br)[nH]1 | 16 | 32 | 8 | 4 | > 200 | > 200 | > 200 | > 200
O=C(NCCc1c[nH]c2ccccc12)c1ccccn1 | 0 | 8 | 0 | 0 |  |  |  | 
O=C(NCCc1c[nH]cn1)c1cc(Br)c(Br)[nH]1 | 0 | 8 | 0 | 0 | > 200 | > 200 | > 200 | > 200
O=C(NCCc1c[nH]c2ccccc12)c1sccc1Br | 128 | 64 | 4 | 2 |  |  |  | 
O=C(NCc1ccccc1)c1cc(Br)c(Br)[nH]1 | 2 | 2 | 0 | 0 | > 200 | > 200 | > 200 | > 200
Cn1cc(Br)cc1C(=O)NCCc1c[nH]c2ccccc12 | 4 | 32 | 4 | 2 |  |  |  | 
O=C(NCCc1cn(Cc2ccccc2)c2ccccc12)c1cc(Br)c(Br)[nH]1 | 0 | 0 | 0 | 0 | > 200 | > 200 | > 200 | > 200
O=C(NCCc1c[nH]c2ccccc12)c1cc(Br)c(Br)s1 | 512 | 32 | 16 | 2 |  |  |  | 
COc1ccc2[nH]cc(CCNC(=O)c3cc(Br)c(Br)[nH]3)c2c1 | 128 | 128 | 8 | 2 | > 200 | > 200 | > 200 | > 200
O=C(NCCc1ccccn1)c1cc(Br)c(Br)[nH]1 | 2 | 0 | 0 | 0 | > 200 | > 200 | > 200 | > 200
O=C(NCCc1c[nH]c2ccccc12)c1cc(Cl)c(Cl)[nH]1 | 1024 | 256 | 32 | 8 |  |  |  | 
O=C(NCCc1c[nH]c2ccccc12)c1cc(Br)c(Br)o1 | 512 | 64 | 16 | 2 |  |  |  | 
O=C(NCc1c[nH]c2ccccc12)c1cccc(Br)n1 | 32 | 32 | 0 | 0 |  |  |  | 
O=C(NCCc1c[nH]c2ccccc12)c1cc(Cl)c[nH]1 | 8 | 16 | 2 | 2 |  |  |  | 
O=C(NCCc1c[nH]c2ccccc12)c1cc(Br)c[nH]1 | 128 | 64 | 16 | 2 |  |  |  | 
Cn1cccc1C(=O)NCCc1c[nH]c2ccccc12 | 0 | 2 | 0 | 0 |  |  |  | 
O=C(NCCc1c[nH]c2ccccc12)c1cc(Br)c(Br)n1Cc1ccccc1 | 16 | 8 | 2 | 0 |  |  |  | 
